Assay results pooled from the literature.
Compare with care: the assays were run in different laboratories.
Target: Serine/threonine-protein kinase WNK1 (WNK1, Homo sapiens, UniProt Q9H4A3)

With `CS(=O)(=O)Nc1cccc(-c2csc(NC(=O)CSc3nc4nccnc4c(=O)n3CCc3ccccc3)n2)c1` the inhibition was -3% (enzyme activity; inhibitor; 10 µM).
`FC(F)(F)Oc1cccc(-c2cnc3ccc(-c4ccncc4)nn23)c1` gave an activity vs control of 99% (enzyme activity; inhibitor; radiometric; 5 µM).
`N#Cc1ccc(Nc2ccc3[nH]c(=O)[nH]c3c2)c(Cl)c1` has a remaining binding of 100% (cell-free assay; competition with immobilised ligand; 1 µM).
For `COc1cc(Nc2cnc(C#N)c(O[C@H](C)CN(C)C)n2)ncc1-c1cnn(C)c1`, the remaining activity was 95% (enzyme activity; inhibitor; radiometric; 1 µM).
With `COc1cc(Cl)c(C(=O)N[C@@H](CN[C@H]2CC[C@@H](N)CC2)Cc2ccc(C#N)cc2)cc1-c1ccc(CN[C@H](C)c2ccc(C)cc2)o1` the remaining activity was 109% (enzyme activity; inhibitor; 1 µM).
The inhibition of `Cn1cncc1C1=CN(c2ncnc3[nH]cnc23)CCS1` is reported as 14.1% (enzyme activity; inhibitor; radiometric; 50 nM).
`CC(C)(O)[C@H]1CC[C@H](Nc2ccc3ncc(-c4cccc(C(F)(F)F)c4)n3n2)CC1` has a remaining activity of 92.6% (enzyme activity; inhibitor; 1 µM).
The remaining activity of `O=C(Nc1cnn(-c2csc(C(=O)NC3COC3)c2)c1)Nc1ccccc1Cl` is reported as 99.7% (enzyme activity; inhibitor; 5 µM).
With `COc1ccc2cc(OCC3(C(=O)O)CN(C(=O)c4ccc(F)cc4)C3)ccc2c1` the remaining binding was 84% (cell-free assay; competition with immobilised ligand; 1 µM).
`N[C@@H]1CCN(c2nccc(-c3cnn4ncccc34)n2)C1` has a remaining binding of 100% (binding; 1 µM).
With `Cc1ccc(C(=O)NCc2ccsc2)cc1C#Cc1cn(C(C)C)c2ncnc(N)c12` the activity vs control was 92% (enzyme activity; inhibitor; 1 µM).
With `CN([C@@H]1CCc2c(CC(=O)O)c3cc(S(C)(=O)=O)ccc3n2C1)S(=O)(=O)c1ccc(F)cc1` the remaining binding was 95% (cell-free assay; competition with immobilised ligand; 1 µM).
The inhibition of `CN1CC(Oc2cnc(C#N)cc2-c2ccn3nc(NC(=O)C4CC4)cc3c2)C1` is reported as 17% (enzyme activity; inhibitor; 1 µM).
With `C[C@@H]1CN(c2cc(-c3nn(C)c4ccc(OC5(C)CC5)cc34)ncn2)C[C@H](C)O1` the remaining binding was 82% (cell-free assay; competition with immobilised ligand; 1 µM).
`CC(C)(C)c1nc(-c2cccc(NS(=O)(=O)c3c(F)cccc3F)c2F)c(-c2ccnc(N)n2)s1` gave a remaining activity of 98% (enzyme activity; inhibitor; radiometric; 1 µM).
